Results reported in ChEMBL document CHEMBL1671627, “Increasing trends in antimicrobial resistance among clinically important anaerobes and Bacteroides fragilis isolates causing nosocomial infections: emerging resistance to carbapenems” (2008).
≈ marks a conversion by molar mass, not a printed value.

Experiments:
[1] = system: Fusobacterium necrophorum; assay: Antibacterial activity against Fusobacterium necrophorum assessed as susceptible isolates by CLSI agar dilution method in presence of clavulanate; type: functional
Outline: (§1)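 Agar dilution per CLSI guidelines on nonduplicate anaerobic bloodstream isolates collected at NTUH, January to December 2006. Isolates were spotted by Steers replicator onto supplemented Brucella blood agar and incubated anaerobically for 48 h at 35°C. MIC was the lowest drug concentration that inhibited growth. B. fragilis ATCC 25285, B. thetaiotaomicron ATCC 29741 and E. lentum ATCC 43055 were run as QC in each run.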

Prevotella intermedia [2] = assay: Antibacterial activity against Prevotella intermedia assessed as resistant isolates by CLSI agar dilution method in presence of clavulanate; type: functional
Outline: (§2)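 207 nonduplicate anaerobic blood isolates from patients with bloodstream infections at NTUH, collected January–December 2006. MICs were determined by agar dilution following CLSI guidelines. Inocula were applied with a Steers replicator onto supplemented Brucella blood agar and incubated 48 h at 35°C in an anaerobic chamber. MIC was the lowest concentration inhibiting growth. B. fragilis ATCC 25285, B. thetaiotaomicron ATCC 29741 and E. lentum ATCC 43055 served as controls in each run.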

Clostridium tertium = assay: Antibacterial activity against beta-lactamase producing Clostridium tertium assessed as resistant isolates by CLSI agar dilution method in presence of clavulanate; type: functional; outline: as §2
[3] = system: Peptostreptococcus anaerobius; assay: Antibacterial activity against beta-lactamase producing Peptostreptococcus anaerobius by CLSI agar dilution method in presence of clavulanate; type: functional
Outline: (§3)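 CLSI agar dilution MICs for anaerobic blood isolates (nonduplicate) collected from bloodstream-infection patients at a Taiwanese tertiary hospital, January–December 2006. Isolates were spotted by Steers replicator onto supplemented Brucella blood agar and incubated anaerobically for 48 h at 35°C. MIC was the lowest drug concentration inhibiting growth. Each run included B. fragilis ATCC 25285, B. thetaiotaomicron ATCC 29741 and E. lentum ATCC 43055 as quality-control strains.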

[4] = system: Peptostreptococcus anaerobius; assay: Antibacterial activity against beta-lactamase producing Peptostreptococcus anaerobius assessed as resistant isolates by CLSI agar dilution method in presence of clavulanate; type: functional; outline: as §2
Parvimonas micra [5] = assay: Antibacterial activity against beta-lactamase producing Micromonas micros by CLSI agar dilution method in presence of clavulanate; type: functional; outline: as §3
Parvimonas micra [6] = assay: Antibacterial activity against beta-lactamase producing Micromonas micros assessed as susceptible isolates by CLSI agar dilution method in presence of clavulanate; type: functional; outline: as §3
Finegoldia magna [7] = assay: Antibacterial activity against beta-lactamase producing Finegoldia magna by CLSI agar dilution method in presence of clavulanate; type: functional; outline: as §3
Finegoldia magna [8] = assay: Antibacterial activity against beta-lactamase producing Finegoldia magna assessed as susceptible isolates by CLSI agar dilution method in presence of clavulanate; type: functional; outline: as §3
[9] = system: Bacteroides thetaiotaomicron; assay: Antibacterial activity against beta-lactamase producing Bacteroides thetaiotaomicron assessed as susceptible isolates by CLSI agar dilution method; type: functional
[10] = system: Bacteroides thetaiotaomicron; assay: Antibacterial activity against beta-lactamase producing Bacteroides thetaiotaomicron assessed as susceptible isolates by CLSI agar dilution method in presence of Tazobactam; type: functional; outline: as §1
Phocaeicola vulgatus [11] = assay: Antibacterial activity against beta-lactamase producing Bacteroides vulgatus by CLSI agar dilution method; type: functional
Phocaeicola vulgatus [12] = assay: Antibacterial activity against beta-lactamase producing Bacteroides vulgatus assessed as resistant isolates by CLSI agar dilution method in presence of Tazobactam; type: functional; outline: as §2
Bacteroides uniformis = assay: Antibacterial activity against beta-lactamase producing Bacteroides uniformis assessed as resistant isolates by CLSI agar dilution method in presence of Tazobactam; type: functional; outline: as §2
Bacteroides caccae = assay: Antibacterial activity against beta-lactamase producing Bacteroides caccae assessed as susceptible isolates by CLSI agar dilution method; type: functional
Fusobacterium mortiferum [13] = assay: Antibacterial activity against Fusobacterium mortiferum by CLSI agar dilution method; type: functional
[14] = system: Fusobacterium necrophorum; assay: Antibacterial activity against Fusobacterium necrophorum by CLSI agar dilution method; type: functional
Fusobacterium varium = assay: Antibacterial activity against Fusobacterium varium assessed as susceptible isolates by CLSI agar dilution method in presence of Tazobactam; type: functional; outline: as §1
Fusobacterium mortiferum [15] = assay: Antibacterial activity against Fusobacterium mortiferum assessed as susceptible isolates by CLSI agar dilution method in presence of Tazobactam; type: functional; outline: as §1
Prevotella intermedia [16] = assay: Antibacterial activity against Prevotella intermedia by CLSI agar dilution method; type: functional
Prevotella bivia [17] = assay: Antibacterial activity against Prevotella bivia by CLSI agar dilution method in presence of Tazobactam; type: functional; outline: as §1
Prevotella intermedia [18] = assay: Antibacterial activity against Prevotella intermedia by CLSI agar dilution method in presence of Tazobactam; type: functional; outline: as §1
[19] = system: Prevotella melaninogenica; assay: Antibacterial activity against Prevotella melaninogenica by CLSI agar dilution method in presence of Tazobactam; type: functional; outline: as §1
Prevotella buccae = assay: Antibacterial activity against Prevotella buccae assessed as susceptible isolates by CLSI agar dilution method; type: functional, Segatella buccae
Prevotella bivia [20] = assay: Antibacterial activity against Prevotella bivia assessed as susceptible isolates by CLSI agar dilution method; type: functional
[21] = system: Prevotella melaninogenica; assay: Antibacterial activity against Prevotella melaninogenica assessed as resistant isolates by CLSI agar dilution method; type: functional
[22] = system: Prevotella melaninogenica; assay: Antibacterial activity against Prevotella melaninogenica assessed as resistant isolates by CLSI agar dilution method in presence of Tazobactam; type: functional; outline: as §2
[23] = system: Clostridium paraputrificum; assay: Antibacterial activity against beta-lactamase producing Clostridium paraputrificum by CLSI agar dilution method; type: functional
[24] = system: Clostridium paraputrificum; assay: Antibacterial activity against beta-lactamase producing Clostridium paraputrificum assessed as resistant isolates by CLSI agar dilution method; type: functional
[25] = system: Clostridium paraputrificum; assay: Antibacterial activity against beta-lactamase producing Clostridium paraputrificum assessed as susceptible isolates by CLSI agar dilution method in presence of Tazobactam; type: functional; outline: as §3
[26] = system: Clostridium paraputrificum; assay: Antibacterial activity against beta-lactamase producing Clostridium paraputrificum assessed as resistant isolates by CLSI agar dilution method in presence of Tazobactam; type: functional; outline: as §2
Clostridium septicum = assay: Antibacterial activity against beta-lactamase producing Clostridium septicum assessed as resistant isolates by CLSI agar dilution method in presence of Tazobactam; type: functional; outline: as §2
[27] = system: Peptostreptococcus anaerobius; assay: Antibacterial activity against beta-lactamase producing Peptostreptococcus anaerobius assessed as susceptible isolates by CLSI agar dilution method; type: functional
Parvimonas micra [28] = assay: Antibacterial activity against beta-lactamase producing Micromonas micros assessed as resistant isolates by CLSI agar dilution method; type: functional
[29] = system: Peptoniphilus asaccharolyticus; assay: Antibacterial activity against beta-lactamase producing Peptoniphilus asaccharolyticus by CLSI agar dilution method; type: functional
[30] = system: Peptoniphilus asaccharolyticus; assay: Antibacterial activity against beta-lactamase producing Peptoniphilus asaccharolyticus assessed as resistant isolates by CLSI agar dilution method; type: functional
[31] = system: Peptoniphilus asaccharolyticus; assay: Antibacterial activity against beta-lactamase producing Peptoniphilus asaccharolyticus by CLSI agar dilution method in presence of Tazobactam; type: functional; outline: as §3
Finegoldia magna [32] = assay: Antibacterial activity against beta-lactamase producing Finegoldia magna assessed as susceptible isolates by CLSI agar dilution method in presence of Tazobactam; type: functional; outline: as §3

**Q.** `CC1(C)S[C@@H]2[C@H](NC(=O)[C@H](N)c3ccc(O)cc3)C(=O)N2[C@H]1C(=O)O` [AMOXICILLIN] was tested. Which Activity [1] did it give?
**A.** 89%

**Q.** And the Activity (Prevotella intermedia [2])?
**A.** 6%

**Q.** And the Activity (Clostridium tertium)?
**A.** 4%

**Q.** And the MIC50 [3]?
**A.** 0.25 µg/mL

**Q.** And the MIC90 [3]?
**A.** 2 µg/mL

**Q.** And the Activity [4]?
**A.** 3%

**Q.** What about the MIC50 (Parvimonas micra [5]) of the same compound?
**A.** 0.25 µg/mL

**Q.** And the MIC90 (Parvimonas micra [5])?
**A.** 2 µg/mL

**Q.** What about the Activity (Parvimonas micra [6]) of the same compound?
**A.** 94%

**Q.** What about the MIC50 (Finegoldia magna [7]) of the same compound?
**A.** 0.25 µg/mL

**Q.** What about the MIC90 (Finegoldia magna [7]) of the same compound?
**A.** 2 µg/mL

**Q.** What about the Activity (Finegoldia magna [8]) of the same compound?
**A.** 94%

**Q.** `CCN1CCN(C(=O)N[C@@H](C(=O)N[C@@H]2C(=O)N3[C@@H]2SC(C)(C)[C@@H]3C(=O)O)c2ccccc2)C(=O)C1=O` [PIPERACILLIN] was tested. Which Activity [9] did it give?
**A.** 63%

**Q.** What about the Activity [10] of the same compound?
**A.** 93%

**Q.** What about the MIC50 (Phocaeicola vulgatus [11]) of the same compound?
**A.** > 128 µg/mL

**Q.** What about the MIC90 (Phocaeicola vulgatus [11]) of the same compound?
**A.** > 128 µg/mL

**Q.** What about the Activity (Phocaeicola vulgatus [12]) of the same compound?
**A.** 4%

**Q.** And the Activity (Bacteroides uniformis)?
**A.** 4%

**Q.** What about the Activity (Bacteroides caccae) of the same compound?
**A.** 35%

**Q.** And the MIC50 (Fusobacterium mortiferum [13])?
**A.** 2 µg/mL (≈ 3.86 µM)

**Q.** And the MIC90 (Fusobacterium mortiferum [13])?
**A.** 8 µg/mL (≈ 15.5 µM)

**Q.** And the MIC50 [14]?
**A.** 2 µg/mL (≈ 3.86 µM)

**Q.** And the MIC90 [14]?
**A.** 8 µg/mL (≈ 15.5 µM)

**Q.** And the Activity (Fusobacterium varium)?
**A.** 100%

**Q.** What about the Activity (Fusobacterium mortiferum [15]) of the same compound?
**A.** 100%

**Q.** What about the MIC50 (Prevotella intermedia [16]) of the same compound?
**A.** 16 µg/mL (≈ 30.9 µM)

**Q.** And the MIC90 (Prevotella intermedia [16])?
**A.** 128 µg/mL (≈ 247 µM)

**Q.** And the MIC (Prevotella bivia [17])?
**A.** 0.03 µg/mL

**Q.** What about the MIC50 (Prevotella bivia [17]) of the same compound?
**A.** 0.03 µg/mL

**Q.** What about the MIC90 (Prevotella bivia [17]) of the same compound?
**A.** 1 µg/mL

**Q.** What about the MIC (Prevotella intermedia [18]) of the same compound?
**A.** 0.03 µg/mL

**Q.** What about the MIC50 (Prevotella intermedia [18]) of the same compound?
**A.** 0.03 µg/mL

**Q.** What about the MIC90 (Prevotella intermedia [18]) of the same compound?
**A.** 1 µg/mL

**Q.** What about the MIC [19] of the same compound?
**A.** 0.03 µg/mL

**Q.** And the MIC50 [19]?
**A.** 0.03 µg/mL

**Q.** What about the MIC90 [19] of the same compound?
**A.** 1 µg/mL

**Q.** What about the Activity (Prevotella buccae) of the same compound?
**A.** 71%

**Q.** What about the Activity (Prevotella bivia [20]) of the same compound?
**A.** 71%

**Q.** And the Activity [21]?
**A.** 22%

**Q.** What about the Activity [22] of the same compound?
**A.** 0%

**Q.** What about the MIC50 [23] of the same compound?
**A.** 0.25 µg/mL (≈ 0.483 µM)

**Q.** What about the MIC90 [23] of the same compound?
**A.** 2 µg/mL (≈ 3.86 µM)

**Q.** What about the Activity [24] of the same compound?
**A.** 0%

**Q.** And the Activity [25]?
**A.** 100%

**Q.** And the Activity [26]?
**A.** 0%

**Q.** And the Activity (Clostridium septicum)?
**A.** 0%

**Q.** And the Activity [27]?
**A.** 97%

**Q.** And the Activity (Parvimonas micra [28])?
**A.** 3%

**Q.** And the MIC50 [29]?
**A.** 0.12 µg/mL (≈ 0.232 µM)

**Q.** What about the MIC90 [29] of the same compound?
**A.** 8 µg/mL (≈ 15.5 µM)

**Q.** What about the Activity [30] of the same compound?
**A.** 3%

**Q.** And the MIC [31]?
**A.** 0.03 µg/mL

**Q.** What about the MIC50 [31] of the same compound?
**A.** 0.03 µg/mL

**Q.** And the MIC90 [31]?
**A.** 2 µg/mL

**Q.** What about the Activity (Finegoldia magna [32]) of the same compound?
**A.** 97%
